Assay outcomes from PubChem BioAssay.
E-selectin induc: induces E-selectin expression in human endothelial cells | P16581 | HUVEC E-selectin immunofluorescence imaging; normalized: neutral wells 0, TNF-alpha wells 100 | activation, % at 7.58 µM | hit rate 0.37% among 260,000 | AID 686992;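 active = mean E-selectin-positive cell signal at least 10% of the positive control, reached in at least 60% of replicates, without over 20% cell loss; inconclusive = no rule given, readout overlaps actives, possibly toxicity-flagged; inactive = the rest, including those meeting only one limit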
Target sequence (P16581 whole entry, looked up): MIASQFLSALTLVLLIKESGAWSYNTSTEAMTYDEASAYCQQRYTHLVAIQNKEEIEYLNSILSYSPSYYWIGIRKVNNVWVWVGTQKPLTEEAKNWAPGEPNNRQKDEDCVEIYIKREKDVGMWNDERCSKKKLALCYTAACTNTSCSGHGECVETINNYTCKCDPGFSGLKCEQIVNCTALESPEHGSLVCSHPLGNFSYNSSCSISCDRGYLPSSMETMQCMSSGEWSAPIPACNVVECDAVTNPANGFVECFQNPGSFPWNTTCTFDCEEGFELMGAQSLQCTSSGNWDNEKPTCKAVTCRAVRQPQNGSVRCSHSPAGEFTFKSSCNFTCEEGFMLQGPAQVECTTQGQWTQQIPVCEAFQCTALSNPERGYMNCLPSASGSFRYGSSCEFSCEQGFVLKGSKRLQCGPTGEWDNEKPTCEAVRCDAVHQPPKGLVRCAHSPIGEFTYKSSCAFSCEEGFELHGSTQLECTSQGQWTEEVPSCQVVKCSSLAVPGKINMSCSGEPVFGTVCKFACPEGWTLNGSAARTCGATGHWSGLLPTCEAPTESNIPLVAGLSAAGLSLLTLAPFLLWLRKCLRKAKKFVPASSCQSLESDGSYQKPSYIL
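assay system = HUVEC, human umbilical vein endothelial cells | input = 3,000 HUVEC seeded per well | medium = EGM-2 growth medium on 0.1% gelatin-coated wells | dosing = one compound dose added by pin transfer | signal = immunofluorescence imaging | read-out basis = % PE-positive cells | control set = TNF-alpha, DMSO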
DENV2 CPE: DENV2-induced cell death inhibition | AID 651640 | hit rate 1.7% among 350,000 | DENV2-infected cells, cytopathic effect rescue, plate reader | CPE inhibition, % at 9.99 µM; in the data active = CPE inhibition above about 20%, passing the limit was not always enough; inconclusive = no clear call, values can overlap the other calls; tested in BHK-21 cells;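 also: 0% = median of neutral control wells and 100% = median of positive control wells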
SIRT5 inh: inhibitors of human sirtuin-5 desuccinylase; Q9NXA8; AID 652115; Purified SirT5, succinyl-peptide AMC, trypsin-coupled fluorescence; hit rate 1.1% among 330,000; inhibition, % at 15 µM; in the data active = inhibition above about 15%; inconclusive = no clear call, values can overlap the other calls
Numbers without * were called inactive; ? = inconclusive; . = no result shown; ! = not confirmed by another sample. Rows were chosen to be rich in hits. Some 2.8% of all compounds tested hit in one or more screens of this group.

SMILES	E-selectin induc	DENV2 CPE	SIRT5 inh
CO[C@H]1CN(C)C(=O)c2cc(NS(=O)(=O)c3ccccc3)ccc2OC[C@H](C)NC[C@H]1C	0	1	.
C[C@H]1CN([C@@H](C)CO)C(=O)c2cc(NC(=O)CCC(F)(F)F)ccc2O[C@H]1CN(C)C(=O)Nc1ccc2c(c1)OCO2	-4	7	-3
CC(C)C(=O)Nc1ccc2c(c1)C(=O)N(C)[C@H]1CC[C@H](CC(=O)NCc3ccccc3)O[C@@H]1CO2	0	-1	3
O=C(O)[C@@H]1[C@@H](CO)[C@@H]2Cn3c(ccc(-c4cncnc4)c3=O)[C@@H]2N1C(=O)C1CCCC1	0	-5	-6
CC(C)NC(=O)N(C)C[C@@H]1Oc2cc(C#Cc3ccccn3)ccc2S(=O)(=O)N([C@@H](C)CO)C[C@@H]1C	1	-3	4
COc1ccc(NC(=O)N(C)C[C@@H]2OCc3cnnn3CCCC(=O)N([C@@H](C)CO)C[C@@H]2C)cc1	-3	24*!	-2
COc1cc(CN2[C@@H]3CNC[C@H]2C3c2ccc(-c3ccc(C)cc3)cc2)cc(OC)c1 (stereo partly specified)	0	-8	.
COCCNC(=O)C[C@H]1CC[C@H](NC(=O)NC2CCCC2)[C@H](CO)O1	0	-5	3
C[C@H](CO)N1C[C@H](C)[C@H](CN(C)CC2CC2)Oc2ccc(NS(=O)(=O)c3ccc(Cl)cc3)cc2C1=O	0	-11	-3
Cc1ccc(S(=O)(=O)Nc2nc3ccccc3nc2Nc2cccc(S(=O)(=O)N3CCCC3)c2)cc1	.	2	0
CS(=O)(=O)N(CC(=O)N1CCCCC1)Cc1ccccc1	.	9	17*
CCCNC(=O)Nc1ccc2c(c1)C(=O)N(C)C[C@H](OC)[C@@H](C)CN(Cc1cncnc1)[C@H](C)CO2	0	.	-4
CN(CC(=O)Nc1cccc(F)c1)C(=O)CSc1nc2ccccc2s1	2	61*	-3
COc1ccc(C#Cc2ccc([C@@H]3[C@H]4CN(C(C)=O)CC(=O)N4[C@H]3CO)cc2)cc1	0	6	-1
C[C@H](CO)N1C[C@H](C)[C@H](CN(C)C(=O)c2ccccc2)OCCCC[C@H](C)Oc2ccc(NC(=O)Nc3ccc(C(F)(F)F)cc3)cc2C1=O	3	59*	3
C[C@@H]1CN([C@@H](C)CO)S(=O)(=O)c2ccc(C3=CCCCC3)cc2O[C@@H]1CN(C)C(=O)Cc1ccccc1	0	?	18*
C/C(=N/NC(=O)CNc1ccc(C)cc1)c1ccc(Br)s1	.	4	2
Cc1ccc(S(=O)(=O)N(C)C[C@@H]2OCCCC[C@@H](C)Oc3ccc(NS(=O)(=O)c4ccc(F)cc4)cc3C(=O)N([C@@H](C)CO)C[C@H]2C)cc1	0	9	20*
C[C@@H]1CCCCO[C@H](CN(C)C(=O)Nc2ccc(F)cc2)[C@H](C)CN([C@@H](C)CO)C(=O)c2cc(NC(=O)CCCN(C)C)ccc2O1	0	-1	0
CS(=O)(=O)N1CC2(C1)[C@H](c1ccccc1)[C@@H](CO)N2CCC(F)(F)F	0	-3	-5
COc1ccc(S(=O)(=O)N(C)C[C@@H]2Oc3ccc(NS(=O)(=O)c4ccccc4)cc3C(=O)N([C@H](C)CO)C[C@H]2C)cc1	0	133*	.
C[C@H](CO)N1C[C@H](C)[C@@H](CN(C)C(=O)C2CCCCC2)Oc2ncc(C#CC3CCCC3)cc2C1=O	0	-5	11
CC(C)C#Cc1ccc2c(c1)O[C@H](CN(C)C(=O)C1CCC1)[C@H](C)CN([C@@H](C)CO)S2(=O)=O	0	.	.
C[C@H](CO)N1C[C@H](C)[C@H](CN(C)S(C)(=O)=O)Oc2ccc(NS(=O)(=O)c3ccc(Cl)cc3)cc2CC1=O	-14	-6	-3
O=C(O)[C@]1(S(=O)(=O)c2ccccc2)C[C@@H]2ON=C(c3cccc(Br)c3)[C@@H]2C1	.	25*	-5
SMILES	E-selectin induc	DENV2 CPE	SIRT5 inh
COCCn1nnnc1C(c1cc2cc(C)ccc2[nH]c1=O)N1CCN(C2CCCCC2)CC1 (stereo unspecified)	.	30*	3
C[C@H]1CN([C@@H](C)CO)C(=O)c2cc(NS(=O)(=O)c3ccccc3)ccc2O[C@H]1CN(C)C(=O)NC1CCCCC1	-6	4	1
CNC[C@H]1Oc2c(NC(=O)c3ccncc3)cccc2C(=O)N([C@H](C)CO)C[C@@H]1C	0	8	-1
CCN(CC)CCNC(=S)Nc1ccc2nc(N3CCN(CC)CC3)cc(C)c2c1	0	6	-3
CCCN(C)C[C@@H]1OCCCC[C@@H](C)Oc2ccc(NS(=O)(=O)c3ccc(C)cc3)cc2C(=O)N([C@H](C)CO)C[C@H]1C	0	.	.
COc1ccc(NC(=O)N(C)C[C@@H]2OCc3cnnn3CCCC(=O)N([C@@H](C)CO)C[C@@H]2C)c(OC)c1	0	2	2
CN1CCN(C(=O)C[C@H]2CC[C@@H]3[C@H](COC[C@H](O)CN3C(=O)C3CCOCC3)O2)CC1	0	-10	4
COc1ccccc1CNC(=O)C[C@H]1C[C@@H]2c3cc(NC(=O)Nc4ccccc4F)ccc3O[C@@H]2[C@@H](CO)O1	1	0	-2
CC1CC(C)CN(S(=O)(=O)c2ccc3c(c2)oc(=O)n3CC(=O)NCc2cccnc2)C1 (stereo unspecified)	-1	-4	22*
c1cc2cc(-c3c(-c4ccc5c(c4)OCO5)noc3-c3ccsc3)ccc2[nH]1	0	120*	-2
O=C(C1CCCC1)N1CC(=O)N2[C@H](CO)[C@H](c3ccc(C#CCc4ccccc4)cc3)[C@H]2C1	1	19	0
Cc1noc(C)c1NC(=O)Nc1ccc2c(c1)CC(=O)N([C@@H](C)CO)C[C@H](C)[C@@H](CN(C)Cc1ccccc1)O2	2	7	7
CCOC(=O)[C@@H]1[C@H]2COc3ccc(Br)cc3[C@@H]2N2C(=O)N(c3cccc(Cl)c3)C(=O)[C@@]12C	0	68*	.
CC(C)(C)OC(=O)N1CCCC(C(=O)Nc2cccc(C(=O)NCCCCc3ccccc3)c2)C1 (stereo unspecified)	1	-1	17*
C[C@H](CO)N1C[C@H](C)[C@H](CN(C)Cc2ccc(Cl)c(Cl)c2)OCCCC[C@H](C)Oc2ccc(NS(=O)(=O)c3ccc(F)cc3)cc2C1=O	0	6	-1
COc1ccc(S(=O)(=O)Nc2ccc3c(c2)C(=O)N([C@H](C)CO)C[C@@H](C)[C@H](CN(C)Cc2ccncc2)OCCCC[C@H](C)O3)cc1	0	-11	2
O=C(Nc1ccccc1)N[C@@H]1CC[C@H](CCn2cc(-c3ccccc3F)nn2)O[C@H]1CO	0	?	-1
COc1ccccc1-c1cn(CC[C@H]2CC[C@@H](NC(=O)NC(C)C)[C@H](CO)O2)nn1	0	28*	1
C[C@@H]1CCCCO[C@@H](CN(C)Cc2ccc(C(=O)O)cc2)[C@@H](C)CN([C@@H](C)CO)C(=O)c2cc(NS(C)(=O)=O)ccc2O1	0	48*	-4
CCOC(=O)c1c(NC(=O)c2ccno2)c2cc([N+](=O)[O-])ccc2n1C	.	84*	-2
N#C[C@H]1[C@@H](c2ccccc2C2=CCCCC2)[C@@H](CO)N1C(=O)C1CCOCC1	0	-2	4
COc1ccc(S(=O)(=O)Nc2ccc3c(c2)C(=O)N([C@@H](C)CO)C[C@H](C)[C@H](CN(C)CC2CC2)O3)cc1	0	0	27*!
COc1cccc(NC(=O)CN(C)C(=O)CSc2nc3ccccc3s2)c1	1	.	4
COCC(=O)N(C)C[C@H]1Oc2ncc(C3=CCCC3)cc2C(=O)N([C@H](C)CO)C[C@H]1C	0	2	-5
